A selection: hits, their analogues and other compounds. The true share with any hit is near 0.64%.
PMI act satM6P: human PMI activators, high substrate, primary screen, biochemical, fluorescence intensity, near-saturating mannose 6-phosphate. coupled PMI enzyme assay, resazurin fluorescence, 20 min; stronger effect = higher value; 1 = untreated enzyme, 0 = substrate-free blank. activation factor at 20 µM. 190,000 compounds, 0.34% hits;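 active means activation factor of 2 or more at 20 µM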
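Test system: human phosphomannose isomerase with PGI, G6PDH, diaphorase coupling enzymes / Doses: 20 µM compound, 1% DMSO / Times: enzyme reaction with compound 20 min at room temperature / Measured by: Diaphorase-driven resazurin-to-resorufin fluorescence, excitation 544, emission 590 nm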
PMI act: activators of human PMI, primary screen, biochemical, fluorescence intensity, near-Km mannose 6-phosphate | Mannose-6-phosphate isomerase (Homo sapiens), P34949 | purified human PMI, coupled resazurin fluorescence, 20 min; stronger effect = higher value; 1 = vehicle control, 0 substrate-free wells | activation factor at 20 µM | 190,000 compounds, 0.005% hits | AID 1214, 2008;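 active means activation factor of 2 or more at 20 µM, relative to plate controls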
TNAP inh noacc: human TNAP enzyme inhibitors, primary screen, biochemical, luminescent, no phosphate acceptor, uHTS | 200,000 compounds, 0.26% hits | inhibition, % at 20 µM | AID 1012, 2008 | purified TNAP, CDP-star luminescence, 30 min | Alkaline phosphatase, tissue-nonspecific isozyme (Homo sapiens), P05186;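 active means tissue-nonspecific alkaline phosphatase inhibition above about 50% at 20 µM in the single-dose screen, limit read from the data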
Target sequence (P05186 whole entry, looked up): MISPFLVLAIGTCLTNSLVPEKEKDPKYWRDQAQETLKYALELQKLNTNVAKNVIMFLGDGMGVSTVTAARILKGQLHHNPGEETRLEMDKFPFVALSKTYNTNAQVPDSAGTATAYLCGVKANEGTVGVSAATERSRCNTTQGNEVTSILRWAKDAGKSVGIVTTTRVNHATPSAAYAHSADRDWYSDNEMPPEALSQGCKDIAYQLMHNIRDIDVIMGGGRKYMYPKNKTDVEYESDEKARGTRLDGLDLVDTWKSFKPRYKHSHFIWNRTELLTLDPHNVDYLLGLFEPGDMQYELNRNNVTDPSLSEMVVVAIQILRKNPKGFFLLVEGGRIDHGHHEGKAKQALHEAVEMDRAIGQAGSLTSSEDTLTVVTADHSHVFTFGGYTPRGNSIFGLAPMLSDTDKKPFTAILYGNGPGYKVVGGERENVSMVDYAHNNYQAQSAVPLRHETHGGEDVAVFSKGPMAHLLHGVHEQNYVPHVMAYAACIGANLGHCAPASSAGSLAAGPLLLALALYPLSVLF
TNAP inh hi DEA: human TNAP enzyme inhibitors, primary screen, biochemical, luminescent, high phosphate acceptor level, uHTS. purified TNAP, CDP-star luminescence, 1 M DEA. Alkaline phosphatase, tissue-nonspecific isozyme (Homo sapiens), P05186. inhibition, % at 20 µM. 200,000 compounds, 0.03% hits;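 active means over 50% inhibition of tissue-nonspecific alkaline phosphatase at 20 µM in the single-dose screen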
TNAP act hiacc: TNAP activators at high phosphate acceptor level, primary screen, biochemical, luminescence, uHTS; AID 1136, 2008; purified TNAP, CDP-star luminescence, 1 M DEA, 30 min; stronger effect = higher value; 0 = EDTA background, 1 = DMSO-only activity; Alkaline phosphatase, tissue-nonspecific isozyme (Homo sapiens), P05186; 200,000 tested, under 10 active; activation factor at 20 µM;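 active means activation factor at least 2 at 20 µM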
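Measured by: Luminescent substrate turnover signal | Test system: Human TNAP | Input: TNAP 1/800 final | Dosing: 20 µM single point | Schedule: 30 min, room temperature | Controls: EDTA wells as negative control, DMSO wells as positive control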
Hits are given with their value; 0 = inactive; - = no result given.

SMILES | PMI act satM6P | PMI act | TNAP inh noacc | TNAP inh hi DEA | TNAP act hiacc
COc1ccc(-c2[nH]ncc2CN2C[C@@H]3CCC[C@H]2C3)c(F)c1 | 0 | 0 | 76.1 | 0 | 0
O=C(O)c1cccc(N/N=C/C2=C(Cl)c3cc(Cl)ccc3SC2)c1 | 2.5 | 0 | 0 | 0 | 0
Cc1ccc(-c2nnc(Nc3ccc4c(c3)OCO4)c3ccccc23)cc1S(N)(=O)=O | 0 | 0 | 79 | 0 | 0
CCO[C@@H]1OC(C(=O)N2CCCCCCC2)=C[C@H](c2cn(C(C)=O)c3ccccc23)[C@H]1CCCO | 0 | 0 | 0 | 0 | 0
Cc1ccc(NN=C2c3ccccc3-c3ccccc32)cc1 | 2.2 | 0 | 0 | 0 | 0
CCC(=O)NC(=S)NNC(=O)c1ccc(O)cc1 | - | - | 97 | 0 | 0
S=C1NC2(CCCCC2)NN1c1ccccc1 | 2.9 | 0 | 0 | 0 | 0
Cc1ccc(-c2nc(SCC(=O)c3c(N)n(C)c(=O)n(C)c3=O)n[nH]2)cc1 | 0 | 0 | 88 | 0 | 0
O=C(COC(=O)c1c2c(nc3ccccc13)/C(=C/c1ccco1)CC2)NC1CCCC1 | 0 | 0 | 0 | 0 | 0
CN1CCN(Cc2cn[nH]c2-c2ccc(F)cc2F)[C@@H](c2ccccc2)C1 | 0 | 0 | 0 | 0 | 0
O=C(Nc1ccccc1)C1=C[C@H](c2ccc(Br)cc2)C[C@H](OCc2ccc(CO)cc2)O1 | 0 | 0 | 0 | 0 | 0
CCc1cccc(NC(=O)NC(=O)Cn2nnc(C(=O)OC)c2C(=O)OC)c1 | 0 | 0 | 0 | 0 | 0
CN(C)c1nc(N)nc(CSc2n[nH]c(-c3ccccc3)n2)n1 | 0 | 0 | 68 | 0 | 0
COc1ccc(CCNC(=O)c2c(N)no[n+]2[O-])cc1OC | 0 | 0 | 0 | 0 | 0
Cc1cc(O)c(/C=N/Nc2ccc(F)cc2)c(=O)o1 | 2.3 | 0 | 0 | 0 | 0
CC(C)NC(=O)CSc1c2c(nc3ccccc13)CCCC2 | 0 | 0 | 0 | 0 | 0
CCCCN1C(=O)C2(NNc3ccccc3O2)c2ccccc21 (configuration not stated) | 2.1 | 0 | 0 | 0 | 0
Cn1cccc1C(=O)C(=O)Nc1ccccc1 | 0 | 0 | 0 | 0 | 0
COc1ccc(C=C2C(=O)c3ccccc3C2=O)cc1O | 0 | 0 | 0 | 53.2 | 0
Clc1cccc(/C(Cc2nc3ccccc3[nH]2)=N\Nc2ccccc2)c1 | 2.5 | 0 | 0 | 0 | 0
Cc1ccc(OCC(=O)NN=C2c3ccccc3-c3ccccc32)cc1 | 0 | 0 | 0 | 0 | 0
COC(=O)c1ccccc1NC(=O)CSc1n[nH]c(-c2cccnc2)n1 | 0 | 0 | 69 | 0 | 0
Cc1nn(-c2ccccc2)c(C)c1/C=N/NC(=O)c1cc(C(C)(C)C)[nH]n1 | 0 | 0 | 0 | 0 | 0
O=C(NCc1ccco1)c1cccn2c(=O)c3cc4ccccc4cc3nc12 | 2.4 | 2 | 0 | 0 | 0
CC(C)Cc1nc(SCC(=O)Nc2ccc(S(N)(=O)=O)cc2)n[nH]1 | 0 | 0 | 0 | 0 | 0
SMILES | PMI act satM6P | PMI act | TNAP inh noacc | TNAP inh hi DEA | TNAP act hiacc
Cc1cccc(N/N=C/c2ccccc2O)c1 | 2.8 | 0 | 0 | 0 | 0
Cc1cc(C)c(C)c(N=Nc2nc3ccccc3n2C)c1C | 0 | 0 | 0 | 0 | 0
COc1cc(C(=O)Nc2nc(OC)c(-c3ccccc3)c(OC)n2)cc(OC)c1OC | 0 | 0 | 0 | 0 | 0
Cc1ccc(N/N=C/c2c(O)cc(C)oc2=O)cc1 | 2.2 | 0 | 0 | 0 | 0
Cc1ccccc1N/N=C/c1ccc(C#N)cc1 | 2.4 | 0 | 0 | 0 | 0
C/C(=N\Nc1ccccc1)c1c(O)cc(C)oc1=O | 2.6 | 0 | 0 | 0 | 0
COC(=O)CSc1nccc(C)n1 | 0 | 0 | 0 | 0 | 0
COc1ccc(C(=O)NCC(=O)OCC(=O)Nc2cc([N+](=O)[O-])ccc2F)cc1 | 0 | 0 | 0 | 0 | 0
COc1cc(C(=O)Nc2cc(-c3ccccc3)[nH]n2)cc(OC)c1OC | 0 | 0 | 62.9 | 0 | 0
CC(NC(=O)Nc1ccccc1F)C(C)(C)C (configuration not stated) | 0 | 0 | 0 | 0 | 0
COc1ccc(NC(=O)CCCc2c[nH]c3ccccc23)cc1OC | 0 | 0 | 0 | 0 | 0
CCOc1ccc(-c2cc(C)n3nc(C(N)=O)cc3n2)cc1 | 0 | 0 | 0 | 0 | 0
Clc1ccc(-c2n[nH]c3c2CCCC3)cc1 | 0 | 0 | 53 | 0 | 0
COC(=O)c1cc(-c2c[nH]c3ccccc23)n[nH]1 | 0 | 0 | 89 | 0 | 0
C/C(=N\Nc1ccc([N+](=O)[O-])cc1)c1ccc(N)cc1 | 2.3 | 0 | 0 | 0 | 0
O=C(O)c1ccc(-n2cc(-c3cc4ccccc4oc3=O)[nH]c2=S)cc1 | 2.4 | 0 | 0 | 0 | 0
CC1CCCCC1NC(=O)COC(=O)c1c2c(nc3ccccc13)/C(=C/c1ccco1)CC2 (configuration not stated) | 2 | 0 | 0 | 0 | 0
CCOc1ccc(C2CC(c3c(O)c4ccccc4oc3=O)=NN2c2ccccc2)cc1OC (configuration not stated) | 2.6 | 0 | 0 | 0 | 0
Cc1ccc(Oc2ccccc2/C=C/C(=O)O)cc1 | 0 | 0 | 0 | 0 | 0
N=C(N)SCc1cn2ccccc2n1 | 0 | 0 | 59 | 0 | 0
Cc1[nH]c2ccccc2c1/C=N/NC(=O)c1cc(-c2cccs2)[nH]n1 | 0 | 0 | 81.4 | 0 | 0
CC1(c2ccccc2)NC(=S)N2C1NC(=S)N2c1ccccc1 (configuration not stated) | 0 | 0 | 0 | 0 | 0
O/N=C\c1ccccc1Oc1ccc(F)cc1 | 0 | 0 | 0 | 0 | 0
O=C(NCCCN1CCOCC1)C(=O)N/N=C/c1c2ccccc2cc2ccccc12 | 0 | 0 | 0 | 0 | 0
Cc1ccc2[nH]c(C(=O)NN=C3CCCCC3)c(-c3ccccc3)c2c1 | 0 | 0 | 0 | 0 | 0
CCOCCCNC(=S)NCCCNc1nc2c(C)cc(C)cc2cc1C#N | 2.1 | 0 | 0 | 0 | 0
COc1ccc(CNc2nc3ccccc3n2C)c(OC)c1 | 0 | 0 | 0 | 0 | 0
CC(=O)Sc1nc(-c2ccccc2)[nH]c1S(=O)(=O)c1ccc(C)cc1 | 2.2 | 0 | 0 | 0 | 0

Screens deposited in PubChem by Sanford-Burnham Center for Chemical Genomics.
